Laboratory results taken from paper PMC3167688 (Nuclear medicine and biology, 2009).

Columns and labels:
tumor xenografts = conditions: cited from earlier work
HDAC = conditions: cited from earlier work
[1] = Baboon arterial plasma analysis of unmetabolized radiotracer during PET; format: in vivo
[2] = cited from earlier work
[3] = tested on: Histone Deacetylase in the baboon brain; assay: Baboon brain PET imaging with graphical analysis; format: in vivo; conditions: for average reduction in Vd of [^18F]FAHA: comparison of 0.5 and 0.25 mg/kg
[4] = Stability of [^18F]FAHA in medium alone; format: in vitro ADME; conditions: incubated in medium alone; no detection of [^18F]FAC
[5] = In vitro whole blood and plasma incubation, radio-TLC; format: in vitro ADME, baboon
Summary of the method: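 Arterial whole blood or plasma (0.5 ml) came from one baboon 1 h after HDAC-inhibitor pretreatment (0.25 mg/kg), just before radiotracer dosing. Radiotracer was added at room temperature. Percent intact radiotracer was measured by radio-TLC after 10, 20 and 30 min.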

Plasma protein binding = format: in vitro ADME; conditions: plasma
[6] = Compartment modelling of [^18F]FAC uptake in baboon brain; format: in vivo; conditions: one animal; fixed for all four studies
Summary of the method: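 Two baboons. Arterial blood was sampled every 5 s for 2 min, then at longer intervals, centrifuged, and plasma counted. Brain time-activity curves from studies with the injected labelled metabolite were fitted with one- and two-compartment models. Fitted rate constants were fixed across studies to estimate metabolite brain uptake from peripheral radiotracer metabolism, using the metabolite fraction of arterial plasma input.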

plasma proteins = assay: Plasma protein binding; format: in vitro ADME
Log D = format: physicochemical

In the case of `O=C(CCCCCCC(=O)Nc1ccccc1)NO` [SAHA, suberanilohydroxamic acid], the “effect on [^18F]FAHA radiotracer uptake” value (tumor xenografts; rodent tumor xenograft study) is given as “inhibit radiotracer uptake”, the “effect on [^18F]FAHA radiotracer uptake” value (HDAC; rat brain study) is given as “inhibit radiotracer uptake” and the “effect on rate of metabolism of [^18F]FAHA in baboon plasma” value ([1]; SAHA 0.25, 0.5, 1.0 mg/kg iv, dose dependent manner) is given as “decrease the rate of metabolism”. The “clinical doses well tolerated” value [2] was > 5 mg/kg, the “average % reduction in Vd of [^18F]FAHA” value ([3]; 0.25 mg/kg, Brooke) was 12 ± 12% and the “average % reduction in Vd of [^18F]FAHA” value ([3]; 0.25 mg/kg, Lulu) was 25 ± 8%. The “average reduction in Vd of [^18F]FAHA” value ([3]; 0.25 mg/kg) was 25± 5%, the “average reduction in Vd of [^18F]FAHA” value ([3]; 0.5 mg/kg) was 30± 9% and the “average % reduction in Vd of [^18F]FAHA” value ([3]; 1 mg/kg, Brooke, averaged over all 6 ROIs (excluding global)) was 43 ± 7%. The “average % reduction in Vd of [^18F]FAHA” value ([3]; 1 mg/kg, Lulu, averaged over all 6 ROIs (excluding global)) was 52 ± 8%.

For `O=C(C[18F])NCCCCCC(=O)Nc1ccccc1` [[^18F]FAHA, 6-([^18F]fluoroacetamido)-1-hexanoicanilide], the “tumor to muscle ratios” value (tumor xenografts; between 30–60 min post-injection) is listed as 2.2–2.4, the “peak uptake in tumor xenografts” value (tumor xenografts; peak at 30 min, rats implanted with carcinoma cells) is listed as 0.43 %ID/g and the “peak uptake in rat brain” value (HDAC) is listed as 0.44 % ID/g. For the same compound, the “stability in medium alone” value [4] was “stable up to 2 h”, the “% Unmetabolized [^18F]FAHA in baboon plasma” value ([1]; animal 1, Baseline, 1min after bolus injection) was 45% and the “% Unmetabolized [^18F]FAHA in baboon plasma” value ([1]; animal 1, Baseline, 5min) was 2%. For the same compound, the “% Unmetabolized [^18F]FAHA in baboon plasma” value ([1]; animal 1, Baseline, 10min) was 1%, the “% Unmetabolized [^18F]FAHA in baboon plasma” value ([1]; animal 1, SAHA 0.25mg/kg iv 1 hour before, 1min) was 84% and the “% Unmetabolized [^18F]FAHA in baboon plasma” value ([1]; animal 1, SAHA 0.25mg/kg iv 1 hour before, 2min) was 35%. For the same compound, the “% Unmetabolized [^18F]FAHA in baboon plasma” value ([1]; animal 1, SAHA 0.25mg/kg iv 1 hour before, 5min) was 10%, the “% Unmetabolized [^18F]FAHA in baboon plasma” value ([1]; animal 1, SAHA 0.25mg/kg iv 1 hour before, 10min) was 6% and the “% Unmetabolized [^18F]FAHA in baboon plasma” value ([1]; animal 1, SAHA 0.5mg/kg iv 1 hour before, 1min) was 78%. For the same compound, the “% Unmetabolized [^18F]FAHA in baboon plasma” value ([1]; animal 1, SAHA 0.5mg/kg iv 1 hour before, 2min) was 39%, the “% Unmetabolized [^18F]FAHA in baboon plasma” value ([1]; animal 1, SAHA 0.5mg/kg iv 1 hour before, 5min) was 14% and the “% Unmetabolized [^18F]FAHA in baboon plasma” value ([1]; animal 1, SAHA 0.5mg/kg iv 1 hour before, 10min) was 7%. The “% Unmetabolized [^18F]FAHA in baboon plasma” value ([1]; animal 1, SAHA 1.0mg/kg iv 1 hour before, 1min) was 86%, the “% Unmetabolized [^18F]FAHA in baboon plasma” value ([1]; animal 1, SAHA 1.0mg/kg iv 1 hour before, 2min) was 34% and the “% Unmetabolized [^18F]FAHA in baboon plasma” value ([1]; animal 1, SAHA 1.0mg/kg iv 1 hour before, 5min) was 22%. For the same compound, the “% Unmetabolized [^18F]FAHA in baboon plasma” value ([1]; animal 1, SAHA 1.0mg/kg iv 1 hour before, 10min) was 10%, the “% Unmetabolized [^18F]FAHA in baboon plasma” value ([1]; animal 2, Baseline, 1min) was 52% and the “% Unmetabolized [^18F]FAHA in baboon plasma” value ([1]; animal 2, Baseline, 2min) was 6%. The “% Unmetabolized [^18F]FAHA in baboon plasma” value ([1]; animal 2, Baseline, 5min) was 2%, the “% Unmetabolized [^18F]FAHA in baboon plasma” value ([1]; animal 2, Baseline, 10min) was 1% and the “% Unmetabolized [^18F]FAHA in baboon plasma” value ([1]; animal 2, SAHA 0.25mg/kg iv 1 hour before, 1min) was 87%. For the same compound, the “% Unmetabolized [^18F]FAHA in baboon plasma” value ([1]; animal 2, SAHA 0.25mg/kg iv 1 hour before, 2min) was 49%, the “% Unmetabolized [^18F]FAHA in baboon plasma” value ([1]; animal 2, SAHA 0.25mg/kg iv 1 hour before, 5min) was 11% and the “% Unmetabolized [^18F]FAHA in baboon plasma” value ([1]; animal 2, SAHA 0.25mg/kg iv 1 hour before, 10min) was 5%. For the same compound, the “% Unmetabolized [^18F]FAHA in baboon plasma” value ([1]; animal 2, SAHA 0.5mg/kg iv 1 hour before, 1min) was 78%, the “% Unmetabolized [^18F]FAHA in baboon plasma” value ([1]; animal 2, SAHA 0.5mg/kg iv 1 hour before, 2min) was 50% and the “% Unmetabolized [^18F]FAHA in baboon plasma” value ([1]; animal 2, SAHA 0.5mg/kg iv 1 hour before, 5min) was 14%. The “% Unmetabolized [^18F]FAHA in baboon plasma” value ([1]; animal 2, SAHA 0.5mg/kg iv 1 hour before, 10min) was 6%, the “% Unmetabolized [^18F]FAHA in baboon plasma” value ([1]; animal 2, SAHA 1.0mg/kg iv 1 hour before, 1min) was 85% and the “% Unmetabolized [^18F]FAHA in baboon plasma” value ([1]; animal 2, SAHA 1.0mg/kg iv 1 hour before, 5min) was 26%. The “% Unmetabolized [^18F]FAHA in baboon plasma” value ([1]; animal 2, SAHA 1.0mg/kg iv 1 hour before, 10min) was 20%, the “% Unmetabolized [^18F]FAHA after incubation in vitro (radio-TLC)” value (“% Unmetabolized [^18F]FAHA … (radio-TLC)” below) ([5]; Blood-post (1h after SAHA administration, 0.25 mg/kg), time 10) was 16% and the “% Unmetabolized [^18F]FAHA … (radio-TLC)” value ([5]; Blood-post, time 20) was 0%. For the same compound, the “% Unmetabolized [^18F]FAHA … (radio-TLC)” value ([5]; Blood-post, time 30) was 0%, the “% Unmetabolized [^18F]FAHA … (radio-TLC)” value ([5]; Blood-pre (before SAHA pretreatment), time 10, room temperature) was 13% and the “% Unmetabolized [^18F]FAHA … (radio-TLC)” value ([5]; Blood-pre, time 20) was 0%. The “% Unmetabolized [^18F]FAHA … (radio-TLC)” value ([5]; Blood-pre, time 30) was 0%, the “% Unmetabolized [^18F]FAHA … (radio-TLC)” value ([5]; Plasma-post (1h after SAHA administration), time 10) was 96% and the “% Unmetabolized [^18F]FAHA … (radio-TLC)” value ([5]; Plasma-post, time 20) was 96%. For the same compound, the “% Unmetabolized [^18F]FAHA … (radio-TLC)” value ([5]; Plasma-post, time 30) was 94%, the “% Unmetabolized [^18F]FAHA … (radio-TLC)” value ([5]; Plasma-pre (before SAHA pretreatment), time 10) was 98% and the “% Unmetabolized [^18F]FAHA … (radio-TLC)” value ([5]; Plasma-pre, time 20) was 94%. The “% Unmetabolized [^18F]FAHA … (radio-TLC)” value ([5]; Plasma-pre, time 30) was 94%, the fraction unbound (Plasma protein binding) was 0.539 ± 0.0176 and the “peak brain uptake relative to [^18F]FAC” value ([3]; TACs in the same baboon) was “more than five times greater”.

In the case of `O=C(O)C[18F]` [[^18F]FAC, [^18F]fluoroacetate], the “K1 (2 compartment model, brain uptake of metabolite)” value [6] is reported as 0.018 ml/min/cc, the “k2 (2 compartment model)” value [6] is reported as 0.04 min⁻¹ and the “k3 (2 compartment model)” value [6] is reported as 0.008 min⁻¹. For the same compound, the “k4 (2 compartment model)” value [6] was “.003 min⁻¹”, the “% of activity unbound to plasma proteins” value (plasma proteins) was 57.2% and the logD (Log D) was 0.70.
